Data set [1] addresses T1, ATP-binding cassette sub-family C member 3 (Homo sapiens, UniProt O15438). The experiment in a line: Inhibition of MRP3 in doxorubicin-resistant human HT-29 cells assessed as nitration of tyrosine residues at 5 uM after 24 hrs by Western blot analysis. It counts as cell-based. The conditions noted are these: ht-29, 24 h. The gist of the method: (§1)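 HT29-dx cells were treated for 24 h with 5 μM compound and lysed. Whole lysate was immunoprecipitated with a polyclonal anti-nitrotyrosine antibody, then Western blotted with anti-P-gp or anti-MRP3 antibody. Total transporter levels were checked before immunoprecipitation, with GAPDH as loading control. Representative of three experiments.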

The test system of data set [2] is HT-29. Kind of data set: Induction of nitrite production in doxorubicin-resistant human HT-29 cells at 5 uM after 1 to 24 hrs by Griess method. The data set is classed as functional, cell-based. The method in brief:
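In a time-course run, HT29-dx cells were exposed to 5 μM compound. Nitrite in the medium was measured by the Griess reaction at times between 1 and 24 h.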

Data set [3] addresses T1, ATP-binding cassette sub-family C member 3. Kind of data set: Inhibition of MRP3-mediated drug resistance in doxorubicin-resistant human HT-29 cells assessed as increase in drug accumulation at 5 uM after 1 to 24 hrs by spectrofluorometric analysis. The data set is classed as cell-based. The conditions noted are these: ht-29, 5 µM. The gist of the method:
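Time course in HT29-dx cells with 5 μM drug over 1–24 h. Intracellular content was read by spectrofluorimetry of cell lysates.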

Data set [4] shares this target. Kind of data set: Inhibition of MRP3-mediated drug resistance in doxorubicin-resistant human HT-29 cells assessed as increase in drug accumulation at 25 uM after 24 hrs by spectrofluorometric analysis. The data set is classed as cell-based. As to conditions: ht-29, 24 h. The gist of the method: (§2)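 HT29-dx cells in RPMI 1640 were incubated for 24 h with 0.5, 1, 2.5, 5 or 25 μM drug, then lysed. Intracellular drug was measured spectrofluorimetrically (excitation 475 nm, emission 553 nm). Data are means ± SD (n = 3) versus untreated cells.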

Data set [5] has the same target. Kind of data set: Inhibition of MRP3-mediated drug resistance in doxorubicin-resistant human HT-29 cells assessed as increase in drug accumulation at 0.5 to 5 uM after 24 hrs by spectrofluorometric analysis. It counts as cell-based. The conditions noted are these: ht-29, 24 h. The gist of the method:
as §2

Data set [6] shares this target. The experiment in a line: Inhibition of MRP3-mediated drug resistance in doxorubicin-resistant human HT-29 cells assessed as increase in extracellular LDH level at 5 uM after 24 hrs by spectrofluorometric analysis. The data set is classed as cell-based. As to conditions: ht-29, 24 h. The gist of the method: (§3)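 HT29-dx cells were incubated for 24 h with 5 μM compound, alone or with 100 μM PTIO or 10 μL/mL packed red blood cells as NO scavengers. Readouts were intracellular drug content, extracellular LDH activity and nitrite in the culture supernatant. Measured in duplicate, n = 3.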

The target in data set [7] is ATP-dependent translocase ABCB1 (Homo sapiens, UniProt P08183). The experiment in a line: Inhibition of P-gp in doxorubicin-resistant human HT-29 cells at 5 umol/L incubated for 24 hrs followed by compound wash out measured after 20 mins by Rhodamine 123 staining-based flow cytometry. It counts as cell-based. The conditions noted are these: ht-29, 24 h, 5 µM.
The target of data set [8] is T1, ATP-binding cassette sub-family C member 3. Kind of data set: Inhibition of MRP3-mediated drug resistance in doxorubicin-resistant human HT-29 cells assessed as increase in doxorubicin accumulation at 5 umol/L co-administered with doxorubicin after 24 hrs by spectrofluorometric analysis. The data set is classed as cell-based. The conditions noted are these: ht-29, 24 h, 5 µM.

Data set [9] shares this target. The experiment in a line: Inhibition of MRP3-mediated drug resistance in doxorubicin-resistant human HT-29 cells assessed as increase in doxorubicin accumulation at 5 umol/L incubated for 24 hrs followed by compound wash out measured 24 hrs post doxorubicin administration by spectrofluorometric analysis. The data set is classed as cell-based. As to conditions: ht-29, 24 h, 5 µM.

Data set [10] relates to HT-29. Kind of data set: Inhibition of P-gp in doxorubicin-resistant human HT-29 cells assessed as nitration of tyrosine residues at 5 uM after 24 hrs by Western blot analysis. It counts as cell-based. The gist of the method:
as §1

Data set [11] relates to HT-29. The experiment in a line: Induction of nitrite production in doxorubicin-resistant human HT-29 cells at 5 uM by Griess method. The data set is classed as functional, cell-based. As to conditions: TDE = time-dependent effect. The method in brief: as §3
Data set [12] relates to HT-29. Kind of data set: Induction of nitrite production in doxorubicin-resistant human HT-29 cells after 24 hrs by Griess method. It counts as functional, cell-based. The gist of the method: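 HT29-dx cell monolayers were incubated for 24 h with 0.5, 1, 2.5, 5 or 25 μM compound. Nitrite in the culture medium was quantified by the Griess reaction. Data are means ± SD (n = 3) versus untreated cells.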

Data set [13] has as its target T1, ATP-binding cassette sub-family C member 3. Kind of data set: Inhibition of MRP3-mediated drug resistance in doxorubicin-resistant human HT-29 cells assessed as increase in extracellular LDH level at 5 uM after 24 hrs by spectrofluorometric analysis in presence of nitric oxide scavenger PTIO and RBCs. It counts as cell-based. The conditions noted are these: ht-29, 24 h. The gist of the method: as §3

Data set [14] has the same target. The experiment in a line: Inhibition of MRP3-mediated drug resistance in doxorubicin-resistant human HT-29 cells assessed as increase in doxorubicin accumulation at 5 uM by spectrofluorometric analysis. The data set is classed as cell-based. As to conditions: ht-29, 5 µM, TDE = time-dependent effect.
Data set [15] shares this target. Kind of data set: Inhibition of MRP3-mediated drug resistance in doxorubicin-resistant human HT-29 cells assessed as increase in doxorubicin accumulation at 5 uM after 24 hrs by spectrofluorometric analysis in presence of nitric oxide scavenger PTIO and RBCs. It counts as cell-based. As to conditions: ht-29, 24 h. The gist of the method:
as §3

For data set [16] the target is unchanged. Kind of data set: Inhibition of MRP3-mediated drug resistance in doxorubicin-resistant human HT-29 cells assessed as increase in doxorubicin accumulation after 24 hrs by spectrofluorometric analysis. The data set is classed as cell-based. The conditions noted are these: ht-29, 24 h.

Calls of active or inactive are those of the source. The calls are words filed in the database; no cut-off is given here.

T1 sequence (O15438 whole entry): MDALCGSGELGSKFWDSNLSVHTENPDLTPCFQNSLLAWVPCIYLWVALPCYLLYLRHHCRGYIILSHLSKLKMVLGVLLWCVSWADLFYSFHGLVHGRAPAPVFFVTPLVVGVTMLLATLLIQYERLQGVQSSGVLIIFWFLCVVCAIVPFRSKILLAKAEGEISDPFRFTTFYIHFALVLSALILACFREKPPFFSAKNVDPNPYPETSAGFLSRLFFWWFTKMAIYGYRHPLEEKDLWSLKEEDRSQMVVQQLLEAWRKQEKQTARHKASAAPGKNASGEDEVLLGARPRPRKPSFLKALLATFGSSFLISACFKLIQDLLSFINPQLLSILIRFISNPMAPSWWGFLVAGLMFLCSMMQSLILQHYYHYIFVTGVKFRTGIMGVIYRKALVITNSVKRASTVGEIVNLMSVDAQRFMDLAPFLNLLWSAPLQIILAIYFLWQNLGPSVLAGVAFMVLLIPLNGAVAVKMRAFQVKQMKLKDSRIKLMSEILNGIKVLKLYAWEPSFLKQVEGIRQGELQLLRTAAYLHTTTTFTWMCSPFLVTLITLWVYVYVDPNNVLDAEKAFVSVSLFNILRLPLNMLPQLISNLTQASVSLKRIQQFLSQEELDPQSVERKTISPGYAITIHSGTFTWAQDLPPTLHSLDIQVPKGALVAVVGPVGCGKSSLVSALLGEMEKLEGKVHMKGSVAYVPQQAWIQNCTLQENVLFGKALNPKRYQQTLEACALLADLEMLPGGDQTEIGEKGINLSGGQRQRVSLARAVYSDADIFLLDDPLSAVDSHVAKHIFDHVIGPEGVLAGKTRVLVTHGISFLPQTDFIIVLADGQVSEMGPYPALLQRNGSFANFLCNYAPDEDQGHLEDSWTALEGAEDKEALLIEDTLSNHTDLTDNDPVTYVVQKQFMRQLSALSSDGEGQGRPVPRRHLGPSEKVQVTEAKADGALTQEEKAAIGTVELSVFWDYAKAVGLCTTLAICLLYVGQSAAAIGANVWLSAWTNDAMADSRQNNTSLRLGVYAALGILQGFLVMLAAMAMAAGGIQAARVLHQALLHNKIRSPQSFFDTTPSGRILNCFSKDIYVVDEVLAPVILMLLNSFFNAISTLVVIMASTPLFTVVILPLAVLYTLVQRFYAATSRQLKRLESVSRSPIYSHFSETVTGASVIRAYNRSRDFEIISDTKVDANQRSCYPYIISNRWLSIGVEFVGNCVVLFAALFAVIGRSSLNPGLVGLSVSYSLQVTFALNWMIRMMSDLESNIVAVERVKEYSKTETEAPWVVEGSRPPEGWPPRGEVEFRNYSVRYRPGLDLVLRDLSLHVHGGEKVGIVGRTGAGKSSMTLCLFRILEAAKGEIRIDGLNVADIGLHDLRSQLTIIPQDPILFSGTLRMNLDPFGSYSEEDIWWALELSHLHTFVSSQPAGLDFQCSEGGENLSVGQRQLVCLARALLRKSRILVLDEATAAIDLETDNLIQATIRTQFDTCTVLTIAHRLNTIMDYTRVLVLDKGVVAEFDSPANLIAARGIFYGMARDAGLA
Sequence of ATP-dependent translocase ABCB1 (P08183 whole entry): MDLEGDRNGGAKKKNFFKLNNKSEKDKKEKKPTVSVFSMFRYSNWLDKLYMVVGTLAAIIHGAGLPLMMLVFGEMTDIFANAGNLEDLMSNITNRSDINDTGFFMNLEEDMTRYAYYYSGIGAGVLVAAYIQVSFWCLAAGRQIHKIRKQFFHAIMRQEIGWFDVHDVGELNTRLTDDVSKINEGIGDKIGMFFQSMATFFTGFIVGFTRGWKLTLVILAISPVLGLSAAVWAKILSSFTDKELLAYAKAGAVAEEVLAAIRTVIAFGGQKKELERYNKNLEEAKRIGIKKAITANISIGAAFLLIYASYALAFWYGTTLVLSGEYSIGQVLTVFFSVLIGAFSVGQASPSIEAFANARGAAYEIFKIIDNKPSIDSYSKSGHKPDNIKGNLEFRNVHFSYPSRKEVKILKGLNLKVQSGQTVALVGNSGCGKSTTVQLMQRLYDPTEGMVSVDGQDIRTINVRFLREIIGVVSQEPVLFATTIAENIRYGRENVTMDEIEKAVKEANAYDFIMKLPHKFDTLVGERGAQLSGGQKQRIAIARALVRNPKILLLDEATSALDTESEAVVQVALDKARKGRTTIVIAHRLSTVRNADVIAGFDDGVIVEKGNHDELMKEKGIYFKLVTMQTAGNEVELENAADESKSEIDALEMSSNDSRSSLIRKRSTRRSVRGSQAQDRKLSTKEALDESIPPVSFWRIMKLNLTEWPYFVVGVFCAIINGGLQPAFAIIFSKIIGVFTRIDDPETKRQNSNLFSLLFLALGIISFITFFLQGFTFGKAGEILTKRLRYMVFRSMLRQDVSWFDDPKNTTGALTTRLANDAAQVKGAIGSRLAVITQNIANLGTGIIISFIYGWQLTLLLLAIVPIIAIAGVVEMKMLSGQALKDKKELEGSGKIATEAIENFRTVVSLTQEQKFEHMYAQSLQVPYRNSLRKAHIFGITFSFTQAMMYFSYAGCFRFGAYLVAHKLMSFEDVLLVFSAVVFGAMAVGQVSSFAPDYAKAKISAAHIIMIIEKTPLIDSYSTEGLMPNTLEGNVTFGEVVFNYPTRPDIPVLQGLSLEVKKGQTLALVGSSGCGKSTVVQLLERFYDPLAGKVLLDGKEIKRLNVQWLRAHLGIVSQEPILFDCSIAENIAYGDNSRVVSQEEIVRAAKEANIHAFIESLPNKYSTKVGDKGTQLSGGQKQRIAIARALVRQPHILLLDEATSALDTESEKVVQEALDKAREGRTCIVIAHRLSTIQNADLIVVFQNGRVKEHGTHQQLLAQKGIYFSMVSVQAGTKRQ

With `COc1cccc2c1C(=O)c1c(O)c3c(c(O)c1C2=O)C[C@@](O)(C(=O)CO)C[C@@H]3O[C@H]1C[C@H](N)[C@H](O)[C@H](C)O1` [DOXORUBICIN], the “inhibition (INH)” value was “Not Active” in [1], “Not Active” in data set [3], “Active” in data set [4] and “Not Active” in data set [5]. In addition, the result in [2] was inactive.
Take `COC(=O)c1ccc(CC(CO[N+](=O)[O-])O[N+](=O)[O-])cc1` (stereo not drawn): in data set [6], the “inhibition (INH)” value was “Not Active”.
Take `COC(=O)CCOc1no[n+]([O-])c1S(=O)(=O)c1ccccc1`: the “inhibition (INH)” value in [7] is given as “Not Active”; in data set [6] it was “Not Active”; in [8] it was “Active”; in data set [9] it was “Active”.
Take `COc1cccc2c1C(=O)c1c(O)c3c(c(O)c1C2=O)C[C@@](O)(C(=O)COC(=O)CCOc1no[n+]([O-])c1S(=O)(=O)c1ccccc1)C[C@@H]3O[C@H]1C[C@H](N)[C@H](O)[C@H](C)O1.Cl`: in [10], the inhibition result is “inactive”. In addition, the “inhibition (INH)” value is on record as “Active” in data set [1]; “Not Active” in data set [13]; “Active” in data set [6]; “tde” in data set [14]; “Not Active” in data set [15]; “Dose-dependent effect” in data set [16]. Moreover, the Activity result in [11] was “tde”; in [12], “Dose-dependent effect”.
Regarding `O=C(O)CCOc1no[n+]([O-])c1S(=O)(=O)c1ccccc1`, the “inhibition (INH)” value in [7] is recorded as “Not Active”; in data set [6] it was “Not Active”; in data set [8], “Active”; in [9], “Active”.
Take `O=C(O)c1ccc(CC(CO[N+](=O)[O-])O[N+](=O)[O-])cc1` (stereo not drawn): the “inhibition (INH)” value in data set [6] was “Not Active”.
As for `COc1cccc2c1C(=O)c1c(O)c3c(c(O)c1C2=O)C[C@@](O)(C(=O)COC(=O)c1ccc(CC(CO[N+](=O)[O-])O[N+](=O)[O-])cc1)C[C@@H]3O[C@H]1C[C@H](N)[C@H](O)[C@H](C)O1.Cl` (stereo partly drawn), the inhibition result in data set [10] is “inactive”. The “inhibition (INH)” value in [1] is listed as “Active”; in [13] it was “Not Active”; in [6], “Active”; in data set [14] it was “tde”; in data set [15], “Not Active”; in data set [16] it was “Dose-dependent effect”. The Activity entry in data set [11] was “tde”; in data set [12], “Dose-dependent effect”.

For the origin of these results see ChEMBL document CHEMBL2203231, “Nitric oxide donor doxorubicins accumulate into Doxorubicin-resistant human colon cancer cells inducing cytotoxicity” (ACS Med Chem Lett, 2011).
